SMILES strings stand for the structures. Some results are limits rather than exact numbers.

A word on the IC50: it is the concentration needed to halve the response being measured.

Test [1] concerns the target T1, Tyrosine-protein phosphatase non-receptor type 1 (Homo sapiens) (UniProt P18031).
T1 sequence (whole entry): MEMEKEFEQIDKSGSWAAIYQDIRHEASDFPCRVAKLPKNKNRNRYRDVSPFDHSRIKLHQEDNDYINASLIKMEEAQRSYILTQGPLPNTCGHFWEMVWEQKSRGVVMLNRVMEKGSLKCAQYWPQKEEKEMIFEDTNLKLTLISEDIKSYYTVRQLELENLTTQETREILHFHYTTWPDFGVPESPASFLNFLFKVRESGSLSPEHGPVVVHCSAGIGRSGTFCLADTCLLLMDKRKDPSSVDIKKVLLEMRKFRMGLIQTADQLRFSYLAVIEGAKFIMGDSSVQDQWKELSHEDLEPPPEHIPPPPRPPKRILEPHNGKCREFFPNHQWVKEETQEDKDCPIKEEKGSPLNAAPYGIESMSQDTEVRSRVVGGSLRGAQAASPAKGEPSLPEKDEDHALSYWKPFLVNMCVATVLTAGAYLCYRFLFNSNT
In words: (§1) Inhibition of recombinant human PTP1B using p-nitrophenyl phosphate as substrate after 30 mins. The method in brief:
(§2)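 Reaction buffer: 10 citrate pH […], 0.1 M NaCl, 1 mM EDTA, 1 mM dithiothreitol. Enzyme and sample were added with 50 of 4 mM pNPP substrate stock, incubated 30 min at 37 °C, then quenched with 10 N NaOH.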

Test [2] concerns the target T2, Tyrosine-protein phosphatase non-receptor type 1 (Homo sapiens, UniProt P18031).
T2 sequence (P18031 whole entry): T1 sequence (whole entry)
Described as §1. The method in brief: as §2

Turning to `C=CCN(CC=C)c1ccccc1C(=O)/C=C/c1cc(Br)c(O)cc1OC`, in test [1], the inhibition entry was “Dose-dependent effect”. Further, the IC50 in test [2] amounted to 3.5 µM.

For the compound `COc1cc(O)c(Br)cc1/C=C/C(=O)c1ccccc1N1CCCCC1`, in test [1], the inhibition entry was “Dose-dependent effect”. Moreover, in test [2], the IC50 was found to be 6.8 µM. Take `C=CCc1cc(C(=O)/C=C/c2cc(Br)c(O)cc2OC)ccc1O`: in test [1], the inhibition entry was “Dose-dependent effect”. In test [2], the IC50 turned out to be 7.1 µM. On to `COc1cc(O)c(Br)cc1/C=C/C(=O)c1ccc(NC(=O)c2ccc(C(C)(C)C)cc2)cc1`, for which, in test [1], the inhibition result was “Dose-dependent effect”. In addition, in test [2], the IC50 was 3.4 µM. On to `COc1cc(O)c(Br)cc1/C=C/C(=O)c1ccc(O)cc1`, for which, in test [1], the inhibition result is “Dose-dependent effect”. For the same compound, the IC50 in test [2] is 13.7 µM. Turning to `C=C(C)C(C)c1cc(C(=O)/C=C/c2cc(Br)c(OC3CCCCO3)cc2OC)ccc1O` (stereo unspecified), the inhibition entry in test [1] is “Dose-dependent effect”. The IC50 in test [2] is 10.3 µM. For `COc1cc(O)c(Br)cc1/C=C/C(=O)c1ccc(OC(=O)c2ccc(C(C)(C)C)cc2)cc1`, in that order: “Dose-dependent effect” and 2.4 µM.

Regarding `C=C(C)C(C)c1cc(C(=O)/C=C/c2cc(Br)c(O)cc2O)ccc1OC` (stereo unspecified), in test [1], the inhibition result was “Dose-dependent effect”. Also, the IC50 in test [2] was determined as 2.6 µM. As for `C=CCc1cc(C(=O)/C=C/c2cc(Br)c(O)cc2OC)ccc1OC`, in test [1], the inhibition result is “Dose-dependent effect”. In test [2], the IC50 turned out to be 5.3 µM. In the case of `COc1cc(O)c(Br)cc1/C=C/C(=O)c1cccc(N)c1`, the inhibition entry in test [1] is “Dose-dependent effect”. In test [2], the IC50 came out at 6.8 µM. For `CCCCOc1ccc(C(=O)/C=C/c2cc(Br)c(O)cc2OC)cc1`, the inhibition entry in test [1] is “Dose-dependent effect”. Moreover, in test [2], the IC50 was found to be 4.2 µM.

In the case of `COc1cc(O)c(Br)cc1/C=C/C(=O)c1ccc(N2CCOCC2)cc1`, in test [1], the inhibition result was “Dose-dependent effect”. In test [2], the IC50 was 8 µM.

As to `C=C(C)C(C)c1cc(C(=O)/C=C/c2cc(Br)c(O)cc2OC)ccc1OC` (stereo unspecified), in test [1], the inhibition result was “Dose-dependent effect”. The IC50 in test [2] stood at 1.9 µM. For the compound `COc1cc(O)c(Br)cc1/C=C/C(=O)c1cc2c(cc1N(C)C)OCO2`, the inhibition entry in test [1] was “Dose-dependent effect”. Moreover, the IC50 in test [2] turned out to be 6.3 µM.

Consider `C=CCN(CC=C)c1ccc(C(=O)/C=C/c2cc(Br)c(O)cc2OC)cc1`, for which the inhibition result in test [1] was “Dose-dependent effect”. For the same compound, the IC50 in test [2] was found to be 3.4 µM. For `COc1cc(O)c(Br)cc1/C=C/C(=O)c1ccc(N2CCCCC2)cc1`, in that order: “Dose-dependent effect” and 2.6 µM. For `COc1cc(O)c(Br)cc1/C=C/C(=O)c1ccc(N)cc1`, in that order: “Dose-dependent effect” and 6.2 µM.

As for `COc1cc(O)c(Br)cc1/C=C/C(=O)c1cccc(NS(C)(=O)=O)c1`, the inhibition entry in test [1] was “Dose-dependent effect”. Further, in test [2], the IC50 stood at 11.3 µM. For `COc1cc(O)c(Br)cc1/C=C/C(=O)c1ccc(OC(=O)c2ccccc2)cc1`, in that order: “Dose-dependent effect” and 4.9 µM. For `COc1cc(O)c(Br)cc1/C=C/C(=O)c1ccc(OC(=O)c2ccc(Br)cc2)cc1`, in that order: “Dose-dependent effect” and 2.3 µM. On to `COc1cc(O)c(Br)cc1/C=C/C(=O)c1ccc(N(C)C)cc1`, for which the IC50 in test [2] was more than 30 µM. Still for that read-out and setting: with `COc1cc(O)c(Br)cc1/C=C/C(=O)c1ccc(OCC(=O)O)cc1` the figure was more than 30 µM. In the case of `COc1cc(O)c(Br)cc1/C=C/C(=O)c1ccc(OCc2ccccc2)cc1`, the inhibition entry in test [1] was “Dose-dependent effect”. Also, in test [2], the IC50 came to 2.9 µM. As for `C=C(C)[C@H](C)c1cc(/C=C/C(=O)c2ccc(O)cc2)c(OC)cc1O` [LICOCHALCONE E], the IC50 in test [2] is 20.7 µM.

`CCOC(=O)CCCOc1ccc(C(=O)/C=C/c2cc(Br)c(O)cc2OC)cc1`: the inhibition result in test [1] was “Dose-dependent effect”. Also, the IC50 in test [2] was found to be 10.8 µM. The corresponding values for `COc1cc(O)c(Br)cc1/C=C/C(=O)c1cccc(N(C)C)c1` are “Dose-dependent effect” and 26.4 µM.

Consider `COc1ccc(C(=O)/C=C/c2cc(Br)c(O)cc2OC)cc1`, for which the inhibition entry in test [1] is “Dose-dependent effect”. Also, in test [2], the IC50 is 9.9 µM. In the case of `C=CCN(CC=C)c1cccc(C(=O)/C=C/c2cc(Br)c(O)cc2OC)c1`, the inhibition entry in test [1] was “Dose-dependent effect”. Moreover, the IC50 in test [2] turned out to be 4.5 µM. Turning to `COc1cc(O)c(Br)cc1/C=C/C(=O)c1ccc(-n2cccn2)cc1`, in test [1], the inhibition entry is “Dose-dependent effect”. For the same compound, the IC50 in test [2] is 6 µM.

`COc1cc(O)c(Br)cc1/C=C/C(=O)c1ccccc1N(C)C`: the inhibition result in test [1] was “Dose-dependent effect”. For the same compound, the IC50 in test [2] came to 13.9 µM. Regarding `C=C(C)C(C)c1cc(C(=O)/C=C/c2cc(Br)c(OC3CCCCO3)cc2O)ccc1OC` (stereo unspecified), the inhibition result in test [1] is “Dose-dependent effect”. The IC50 in test [2] stood at 2.9 µM. For `COc1cc(O)c(Br)cc1/C=C/C(=O)c1ccc(O)c(CC=C(C)C)c1`, in that order: “Dose-dependent effect” and 4.4 µM. As for `COc1cc(O)c(Br)cc1/C=C/C(=O)c1ccc(OC)c(CC=C(C)C)c1`, in test [1], the inhibition entry was “Dose-dependent effect”. Besides, in test [2], the IC50 was found to be 2.9 µM. For `C=C(C)C(C)c1cc(C(=O)/C=C/c2cc(Br)c(O)cc2OC)ccc1O` (stereo unspecified), the inhibition entry in test [1] is “Dose-dependent effect”. In test [2], the IC50 was determined as 6.9 µM. For `COc1cc(O)c(Br)cc1/C=C/C(=O)c1ccc(OS(C)(=O)=O)cc1`, in that order: “Dose-dependent effect” and 18.4 µM.

In the case of `COc1cc(O)c(Br)cc1/C=C/C(=O)c1ccc(OCC=C(C)C)cc1`, the inhibition result in test [1] was “Dose-dependent effect”. In addition, the IC50 in test [2] stood at 3.5 µM. For `COc1cc(O)c(Br)cc1/C=C/C(=O)c1cccc(N2CCCCC2)c1`, in that order: “Dose-dependent effect” and 4.9 µM.

As for `CCOC(=O)COc1ccc(C(=O)/C=C/c2cc(Br)c(O)cc2OC)cc1`, in test [1], the inhibition result is “Dose-dependent effect”. For the same compound, in test [2], the IC50 amounted to 15.2 µM. Take `COc1cccc(C(=O)/C=C/c2cc(Br)c(O)cc2OC)c1`: in test [1], the inhibition result is “Dose-dependent effect”. Moreover, the IC50 in test [2] was determined as 11.1 µM. Regarding `C=C(C)C(C)c1cc(C(=O)/C=C/c2cc(Br)c(O)cc2OC)ccc1OCC=C(C)C` (stereo unspecified), the inhibition entry in test [1] was “Dose-dependent effect”. Further, the IC50 in test [2] amounted to 7 µM. For `COc1cc(O)c(Br)cc1/C=C/C(=O)c1ccc(OCCCC(=O)O)cc1`, in that order: “Dose-dependent effect” and 30 µM. The corresponding values for `COc1cc(O)c(Br)cc1/C=C/C(=O)c1ccc(OS(=O)(=O)c2ccc(C)cc2)cc1` are “Dose-dependent effect” and 2.7 µM.

For the origin of these results see ChEMBL document CHEMBL1777723, “Design, synthesis, and evaluation of bromo-retrochalcone derivatives as protein tyrosine phosphatase 1B inhibitors” (Bioorg Med Chem Lett, 2011).
